Assay results as given in PMC9052103 (RSC Advances, 2020).
Values after ≈ are worked out from the molar mass of the structure shown.

Tests used:
Format in all cases: cell-based
E. faecium ATCC 700221 = experiment: MIC, 96-well microtiter broth dilution; conditions: Enterococcus faecium, ATCC700221, read-out: MIC E. faecium ATCC 700221
S. aureus ATCC BAA-1720 = experiment: MIC, 96-well microtiter broth dilution; conditions: Staphylococcus aureus, ATCCBAA1720|MRSA, read-out: MIC S. aureus ATCC BAA-1720
E. faecalis ATCC 29212 = experiment: MIC, 96-well microtiter broth dilution; conditions: Enterococcus faecalis, ATCC29212, read-out: MIC E. faecalis ATCC 29212
S. aureus ATCC BAA-1747 = experiment: MIC, 96-well microtiter broth dilution; conditions: Staphylococcus aureus, ATCCBAA1747|MRSA, read-out: MIC S. aureus ATCC BAA-1747
E. faecium ATCC 49624 = experiment: MIC, 96-well microtiter broth dilution; conditions: Enterococcus faecium, ATCC49624, read-out: MIC E. faecium ATCC 49624
E. coli ATCC 8739 = experiment: MIC, 96-well microtiter broth dilution; conditions: Escherichia coli, ATCC8739, read-out: MIC E. coli ATCC 8739
S. aureus ATCC BAA-41 = experiment: MIC, 96-well microtiter broth dilution; conditions: Staphylococcus aureus, ATCCBAA41|MRSA, read-out: MIC S. aureus ATCC BAA-41
E. coli ATCC 25922 = experiment: MIC, 96-well microtiter broth dilution; conditions: Escherichia coli, ATCC25922, read-out: MIC E. coli ATCC 25922
[1] = test system: S. epidermidis ATCC 12228; experiment: MIC, 96-well microtiter broth dilution; conditions: Staphylococcus epidermidis, ATCC12228, read-out: MIC S. epidermidis ATCC 12228
S. aureus ATCC 29213 [2] = experiment: MIC, 96-well microtiter broth dilution; conditions: Staphylococcus aureus, ATCC29213, read-out: MIC S. aureus ATCC 29213
S. aureus ATCC 43300 = experiment: MIC, 96-well microtiter broth dilution; conditions: Staphylococcus aureus, ATCC43300|MRSA, read-out: MIC S. aureus ATCC 43300
E. coli ATCC BAA-2469 = experiment: MIC, 96-well microtiter broth dilution
S. aureus ATCC 29213 [3] = experiment: In vitro drug resistance development, serial passage
Summary of the method: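 Serial passage against S. aureus ATCC 29213: culture from the 0.5 × MIC well of the prior MIC plate diluted to 5 × 10^5 CFU mL−1 and exposed to a range of test compound concentrations. MIC read after 24 h at 37 °C. Cycle repeated 35 times. Ciprofloxacin, vancomycin and rifampin passaged in parallel.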

| Compound | MIC (E. faecium ATCC 700221) [µg/mL] | MIC (S. aureus ATCC BAA-1720) [µg/mL] | MIC (E. faecalis ATCC 29212) [µg/mL] | MIC (S. aureus ATCC BAA-1747) [µg/mL] | MIC (E. faecium ATCC 49624) [µg/mL] | MIC (E. coli ATCC 8739) [µg/mL] | MIC (S. aureus ATCC BAA-41) [µg/mL] | MIC (E. coli ATCC 25922) [µg/mL] | MIC [1] [µg/mL] | MIC (S. aureus ATCC 29213 [2]) [µg/mL] | MIC (S. aureus ATCC 43300) [µg/mL] | MIC against antibiotics resistant E. coli mutant NDM-1 strain (E. coli ATCC BAA-2469) [µg/mL] | Increase of MIC after 35 passages (S. aureus ATCC 29213 [3]) [fold] |
| --- | --- | --- | --- | --- | --- | --- | --- | --- | --- | --- | --- | --- | --- |
| Cc1cc(/C=C2\Sc3ccccc3N2CCCN2CCCCC2)c2ccccc2[n+]1C.[I-] [Compound 4a3, (Z)-1,2-Dimethyl-4-((3-(3-(piperidin-1-yl)propyl)benzo[d]thiazol-2(3H)-ylidene)methyl)quinolin-1-ium iodide] | 32 | 32 | 64 | 32 | 32 | 4 | 8 | 4 | 8 | 32 | 32 |  |  |
| C[n+]1ccc(/C=C2\Sc3ccccc3N2CCCN2CCCCC2)c2ccccc21.[I-] [Compound 4b3, (Z)-1-Methyl-4-((3-(3-(piperidin-1-yl)propyl)benzo[d]thiazol-2(3H)-ylidene)methyl)quinolin-1-ium iodide] | 32 | 16 | > 64 | 8 | 32 | 4 | 4 | 2 | 2 | 32 | 8 |  |  |
| C[n+]1c(/C=C/c2c[nH]c3ccccc23)cc(/C=C2\Sc3ccccc3N2CCCN2CCOCC2)c2ccccc21.[I-] [Compound 4c1, 2-((E)-2-(1H-Indol-3-yl)vinyl)-1-methyl-4-((Z)-(3-(3-morpholinopropyl)benzo[d]thiazol-2(3H)-ylidene)methyl)quinolin-1-ium iodide] | 8 | 16 | 16 | 16 | 16 | 64 | 16 | 8 | 2 | 16 | 16 |  |  |
| C[n+]1c(/C=C/c2ccc(O)cc2)cc(/C=C2\Sc3ccccc3N2CCCN2CCOCC2)c2ccccc21.[I-] [Compound 4c2, 2-((E)-4-Hydroxystyryl)-1-methyl-4-((Z)-(3-(3-morpholinopropyl)benzo[d]thiazol-2(3H)-ylidene)methyl)quinolin-1-ium iodide] | 4 | 32 | 16 | 16 | 8 | 32 | 8 | 4 | 4 | 16 | 16 |  |  |
| C[n+]1c(/C=C/c2c[nH]c3ccccc23)cc(/C=C2\Sc3ccccc3N2CCCN2CCCC2)c2ccccc21.[I-] [Compound 4d1, 2-((E)-2-(1H-Indol-3-yl)vinyl)-1-methyl-4-((Z)-(3-(3-(pyrrolidin-1-yl)propyl)benzo[d]thiazol-2(3H)-ylidene)methyl)quinolin-1-ium iodide] | 16 | 8 | 32 | 8 | 8 | 16 | 4 | 4 | 2 | 16 | 8 |  |  |
| C[n+]1c(/C=C/c2ccc(O)cc2)cc(/C=C2\Sc3ccccc3N2CCCN2CCCC2)c2ccccc21.[I-] [Compound 4d2, 2-((E)-4-Hydroxystyryl)-1-methyl-4-((Z)-(3-(3-(pyrrolidin-1-yl)propyl)benzo[d]thiazol-2(3H)-ylidene)methyl)quinolin-1-ium iodide] | 32 | 32 | 64 | 32 | 32 | 32 | 32 | 32 | 16 | 32 | 32 |  |  |
| CSc1ccc(/C=C/c2cc(/C=C3\Sc4ccccc4N3CCCN3CCCC3)c3ccccc3[n+]2C)cc1.[I-] [Compound 4d3, 1-Methyl-2-((E)-4-(methylthio)styryl)-4-((Z)-(3-(3-(pyrrolidin-1-yl)propyl)benzo[d]thiazol-2(3H)-ylidene)methyl)quinolin-1-ium iodide] | 32 | 32 | 64 | 32 | 64 | 32 | 32 |  | 16 | 16 | 32 |  |  |
| CC1(C)S[C@@H]2[C@H](NC(=O)[C@H](N)c3ccccc3)C(=O)N2[C@H]1C(=O)O [amp, ampicillin, reference compound] | > 64 | > 64 | 0.5 (≈ 1.43 µM) | > 64 | 0.25 (≈ 0.715 µM) | 2 (≈ 5.72 µM) | > 64 | 1 (≈ 2.86 µM) | > 64 | > 64 | > 64 | > 64 |  |
| O=C(O)c1cn(C2CC2)c2cc(N3CCNCC3)c(F)cc2c1=O [ciprofloxacin] |  |  |  |  |  |  |  |  |  |  |  |  | 32 |
| COc1cccc(OC)c1C(=O)N[C@@H]1C(=O)N2[C@@H]1SC(C)(C)[C@@H]2C(=O)O [meth, methicillin, reference compound] | 1.5 (≈ 3.94 µM) | 1020 (≈ 2690 µM) | 1 (≈ 2.63 µM) | 256 (≈ 673 µM) | 4 (≈ 10.5 µM) | > 64 | 1020 (≈ 2690 µM) | 2 (≈ 5.26 µM) | 0.5 (≈ 1.31 µM) | 0.5 (≈ 1.31 µM) | 512 (≈ 1350 µM) | > 64 |  |
| CO[C@H]1/C=C/O[C@@]2(C)Oc3c(C)c(O)c4c(O)c(c(/C=N/N5CCN(C)CC5)c(O)c4c3C2=O)NC(=O)/C(C)=C\C=C\[C@H](C)[C@H](O)[C@@H](C)[C@@H](O)[C@@H](C)[C@H](OC(C)=O)[C@@H]1C [rif, rifampin, reference compound] | < 0.125 | < 0.125 | 0.5 (≈ 0.608 µM) | < 0.125 | < 0.125 | 8 (≈ 9.72 µM) | < 0.125 | 4 (≈ 4.86 µM) | 1 (≈ 1.22 µM) | 0.5 (≈ 0.608 µM) | < 0.125 | > 64 | 8192 |
| CN[C@H](CC(C)C)C(=O)N[C@H]1C(=O)N[C@@H](CC(N)=O)C(=O)N[C@H]2C(=O)N[C@H]3C(=O)N[C@H](C(=O)N[C@H](C(=O)O)c4cc(O)cc(O)c4-c4cc3ccc4O)[C@H](O)c3ccc(c(Cl)c3)Oc3cc2cc(c3O[C@@H]2O[C@H](CO)[C@@H](O)[C@H](O)[C@H]2O[C@H]2C[C@](C)(N)[C@H](O)[C@H](C)O2)Oc2ccc(cc2Cl)[C@H]1O [van, vancomycin, reference compound] | 1020 (≈ 707 µM) | 0.5 (≈ 0.345 µM) | 2 (≈ 1.38 µM) | 1 (≈ 0.69 µM) | 0.5 (≈ 0.345 µM) | > 64 | 2 (≈ 1.38 µM) | > 64 | > 64 | 2 (≈ 1.38 µM) | 2 (≈ 1.38 µM) | > 64 | 512 |
